A short description of data set [1]: Drug uptake in iv dosed C57Bl/6JRccHsd mouse blood cells measured at 20 mins. As to conditions: in vivo. It counts as ADME, organism-based. The gist of the method: (§1)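 Mice got tracer i.v., some after i.p. KYP-2047 (50 µmol/kg) 10 min before. Cardiac blood was collected at 20, 40, 80 or 160 min and spun 5 min at 2000 g into cells and plasma. Plasma was precipitated with acetonitrile and pellet and supernatant were gamma-counted. Activity in cells, protein-bound and free plasma is given as % of total blood activity, n = 3.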

The nature of data set [2]: Drug uptake in iv dosed C57Bl/6JRccHsd mouse blood cells measured at 80 mins. It counts as ADME, organism-based. As to conditions: in vivo. The gist of the method: as §1
Data set [3] in a line: Plasma protein binding in iv dosed C57Bl/6JRccHsd mouse measured at 80 mins. Type of data set: ADME, organism-based. As to conditions: in vivo. In outline:
(§2)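 Male mice given 3.6 MBq tracer i.v. via lateral tail vein; blocking groups got POP inhibitor i.p. (50 µmol/kg, 10 mL/kg, 1% DMSO in 0.9% NaCl) 10 min before. Heparinized cardiac blood on ice, gamma-counted, spun 5 min at 2000 g; plasma counted, precipitated with 1.5 volumes acetonitrile, respun; cell-bound, protein-bound and free fractions expressed as % of blood activity; n = 3.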

For data set [4], the system named is Mus musculus. In words: Biodistribution in gastrocnemius muscle of iv dosed C57BL/6JRccHsd mouse turpentine-induced acute localized inflammation model after 20 mins to 24 hrs by SPEC-CT analysis (reference value: 2.0 +/- 0.6 %ID/g). Type of data set: ADME, organism-based. As to conditions: in vivo.
Data set [5] in a line: Octanol-phosphate buffer partition coefficient, log P of the compound by shake-flask method. It counts as physicochemical. The gist of the method:
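Tracer (700 kBq, in 1% DMSO/0.9% NaCl) shaken 3 min between n-octanol and 0.02 M phosphate buffer pH 7.4; octanol phase split into four tubes, re-extracted with equal buffer 10 min, centrifuged 5 min at 1000 g; log of octanol/buffer cpm per mL ratio, mean ± SD of four replicates.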

In data set [6] the test system is Mus musculus. Description: Biodistribution in C57Bl/6JRccHsd mouse testis at 2.86 +/- 1.26 MBq, iv measured at 80 mins by SPECT analysis. Type of data set: ADME, organism-based. As to conditions: in vivo. In outline: (§3)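 Organs excised at 5, 20, 40, 80 or 160 min and radioactivity gamma-counted as %ID/g (brain also as %ID). Blocking groups received KYP-2047 (50 µmol/kg, 10 mL/kg, 1% DMSO in 0.9% NaCl) i.p. 10 min before tracer. Mean ± SD, n = 2–4 per time point. Blocking compared by two-tailed Student's t test.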

Data set [7] in a line: Biodistribution in C57Bl/6JRccHsd mouse urine at 2.86 +/- 1.26 MBq, iv measured at 80 mins by SPECT analysis. It counts as ADME, organism-based. As to conditions: in vivo. In outline: as §3
Data set [8] has as its system Mus musculus. In words: Biodistribution in C57Bl/6JRccHsd mouse tongue at 2.86 +/- 1.26 MBq, iv measured at 80 mins by SPECT analysis. It counts as ADME, organism-based. As to conditions: in vivo. In outline:
as §3

Another data set relates to Blood. In words: Biodistribution in C57Bl/6JRccHsd mouse blood at 2.86 +/- 1.26 MBq, iv measured at 20 mins by SPECT analysis. It counts as ADME, organism-based. The following applies: in vivo. In outline:
as §3

Data set [9] in a line: Fraction unbound in iv dosed C57Bl/6JRccHsd mouse plasma measured at 20 mins post dose pretreated with 50 umol/kg, ip prolyl oligopeptidase inhibitor KYP-2047 10 mins before compound dosing by SPECT analysis. Type of data set: ADME, organism-based. The gist of the method: as §2

The logP is the decadic logarithm of the partition coefficient of the neutral form, usually between octanol and water. Lower therefore signals a more hydrophilic compound. Usually fraction unbound stands for free concentration divided by total concentration. On to `N#C[C@@H]1CCCN1C(=O)[C@@H]1CCCN1C(=O)CCCc1ccc([123I])cc1`, for which the Drug uptake in data set [1] was found to be 95%; in data set [2], 84%; in the data set on Mus musculus [4], 0.8 % ID/g; with Mus musculus [6] it was 0.55 % ID/g; in data set [7], 2.23 % ID/g; with Mus musculus [8], 4.43 % ID/g. In the data set on Blood, the Drug uptake is 8.5 % ID/g. In [3], this compound yielded a PPB of 1%. The same compound displayed a logP in data set [5] of 2.37. In [9], the free fraction (fraction unbound) at 20 min was determined as 0.47.

The record behind these values is ChEMBL document CHEMBL3232996, “Synthesis and biological evaluation of novel (123)I-labeled 4-(4-iodophenyl)butanoyl-L-prolyl-(2S)-pyrrolidines for imaging prolyl oligopeptidase in vivo” (Eur J Med Chem, 2014).
